According to ChEMBL document CHEMBL1144476, “Phenolic hydrazones are potent inhibitors of macrophage migration inhibitory factor proinflammatory activity and survival improving agents in sepsis” (J Med Chem, 2007):

Target: T1, Macrophage migration inhibitory factor (Homo sapiens, UniProt P14174)
T1 sequence (P14174 whole entry): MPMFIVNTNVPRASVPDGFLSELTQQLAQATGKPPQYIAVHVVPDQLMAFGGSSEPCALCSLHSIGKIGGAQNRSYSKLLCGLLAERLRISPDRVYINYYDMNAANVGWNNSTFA
Experiment: Inhibition of MIF tautomerase activity by spectrophotometric assay
Conditions: not given

Row | SMILES | IC50 [µM]
1 | CC(C)(C)OC(=O)N/N=C/c1ccc(O)cc1 | 5.5
2 | COc1ccc(N/N=C/c2ccc(O)cc2)cc1 | 0.48
3 | N/N=C/c1ccc(O)cc1 | > 500
4 | COC(=O)N/N=C/c1ccc(O)cc1 | 55
5 | COc1ccc(COC(=O)N/N=C/c2ccc(O)cc2)cc1 | 8
6 | COc1ccc(N/N=C/c2ccc(O)c(F)c2)cc1 | 0.13
7 | O=C(N/N=C/c1ccc(O)cc1)OCc1ccccc1 | 10
8 | Oc1ccc(/C=N/Nc2ccccc2)cc1 | 2.6
9 | CN(/N=C/c1ccc(O)cc1)c1ccccc1 | 300
10 | COc1ccc(N/N=C/c2ccc(O)c(Cl)c2)cc1 | 0.22
11 | COc1ccc(N/N=C/c2ccc(O)c(Br)c2)cc1 | 0.33
12 | CCOC(=O)N/N=C/c1ccc(O)cc1 | 43
13 | CN/N=C/c1ccc(O)cc1 | 43

System: Mus musculus
Experiment: Survival of CLP-induced BALB/c mouse at 4 mg/kg, ip after 3 days
Type: functional
Conditions: 72 h, route intraperitoneal
Procedure, shortened: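 Male Balb/C mice (~8 weeks) given cecal ligation with a single 22G puncture under ketamine/xylazine anaesthesia. Subcutaneous antibiotic and saline resuscitation were given right after surgery. Dosing was 4 mg/kg intraperitoneally in 20% DMSO/80% saline, started 24 h post-CLP and repeated twice daily on days 2 and 3. The vehicle group was handled the same way. Survival was scored with n=13 per group.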

Row | SMILES | survival at 4 mg/kg [%]
14 | COc1ccc(N/N=C/c2ccc(O)c(F)c2)cc1 | 65

Organism: Mus musculus
Experiment: Inhibition of LPS-induced TNFalpha release in […] macrophages after 16 hrs
Type: functional
Conditions: not given
Procedure, shortened: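 […] macrophages (10⁵ cells) given compound at 0.01–100 μM 30 min before LPS stimulation; 16 h incubation, then TNF measured in culture supernatants by ELISA. Mean ± S.D, n=3.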

Row | SMILES | Activity
15 | COc1ccc(N/N=C/c2ccc(O)c(F)c2)cc1 | Dose-dependent effect
